# Screening data from PubChem BioAssay.
# core dimer inh: inhibitors of HCV core protein dimerization, primary screen, biochemical, TR-FRET, high-throughput; inhibition, % at 5 µM; TR-FRET GST/Flag-core106 dimerization, 1536-well; 300,000 tested, 0.33% active;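 active = inhibition above the mean of all tested compounds plus 3 SD, set per screening campaign, cut at about 45% in these data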
#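 Assay system: Tagged HCV core106 pair (GST and Flag) | Buffer or medium: KF-containing HEPES buffer, pH 7.45, DTT, CHAPS, BSA | Also added: Eu donor and XL665 acceptor anti-tag antibodies | Dosing: One concentration, 5 µM, in 0.5% DMSO | Timing: 4 h at 22.5 °C | Technique: TR-FRET 671 and 617 nm emission | Repeats: Singlicate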
# PfM18AAP inh: PfM18AAP inhibitors, malaria aminopeptidase, primary screen, biochemical, QFRET, recombinant enzyme; 290,000 tested, 1.2% active; AID 1822, 2009; inhibition, % at 7.35 µM; M18 aspartyl aminopeptidase (Plasmodium falciparum 3D7); H-Glu-NHMec fluorogenic cleavage;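 active = inhibition above the campaign mean inhibition over all tested compounds plus 3 SD, cut at about 28% in these data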
# EBNA-1 inh: EBNA-1 DNA-binding inhibitors, primary screen, biochemical, fluorescence polarization; inhibition, % at 14.8 µM; 300,000 tested, 0.34% active; in the data active = inhibition above about 28%
# ZTA DNA inh: ZTA (EBV) inhibition in EBNA-1 counter-screen | P03206 | ZTA-DNA binding, fluorescence polarization | inhibition, % at 11 µM | 320,000 tested, 0.15% active | AID 2234; in the data active = inhibition above about 33%
# Target sequence (P03206 whole entry, looked up): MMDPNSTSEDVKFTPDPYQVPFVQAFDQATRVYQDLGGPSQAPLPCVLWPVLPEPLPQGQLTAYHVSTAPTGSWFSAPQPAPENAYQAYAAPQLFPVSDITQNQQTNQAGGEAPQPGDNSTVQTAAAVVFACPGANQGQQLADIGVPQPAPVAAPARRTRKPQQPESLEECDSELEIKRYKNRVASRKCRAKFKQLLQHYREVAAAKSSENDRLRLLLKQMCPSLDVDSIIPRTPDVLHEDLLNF
# NS3 helicase inh: inhibitors of HCV NS3 helicase, primary screen, biochemical, Cy5 molecular beacon fluorescence. Hepatitis C virus NS3 helicase. NS3 helicase DNA unwinding. inhibition, % at 10.9 µM. 290,000 tested, 0.56% active. AID 1800, 2009;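 active = inhibition above the mean of all tested compounds plus 3 SD, set per campaign, cut at about 35% in these data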
#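 Control set: DMSO versus 110 µM thioflavine S; Material: NS3 helicase fragment of HCV; Measured by: Cy5 fluorescence at 0 and 60 min, beacon hairpin quenching; Read-out basis: percent inhibition from t60/t0 fluorescence ratio; Times: reaction time 60 min, 25 °C; Repeats: single replicate; Compound dosing: single dose, 10.9 µM nominal final, DMSO 0.8% final.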
# ALR inh: inhibitors of human ALR sulfhydryl oxidase, primary screen, biochemical, H2O2 detection, HRP-luminol luminescence, single point; inhibition, % (concentration not given with the values); FAD-linked sulfhydryl oxidase ALR (Homo sapiens), P55789; purified ALR, DTT oxidation; 290,000 tested, 3.8% active; AID 485317, 2010;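 active = mean replicate inhibition above about 79%, with every replicate also reaching it, limit read from the data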
# Target sequence (P55789 whole entry, looked up): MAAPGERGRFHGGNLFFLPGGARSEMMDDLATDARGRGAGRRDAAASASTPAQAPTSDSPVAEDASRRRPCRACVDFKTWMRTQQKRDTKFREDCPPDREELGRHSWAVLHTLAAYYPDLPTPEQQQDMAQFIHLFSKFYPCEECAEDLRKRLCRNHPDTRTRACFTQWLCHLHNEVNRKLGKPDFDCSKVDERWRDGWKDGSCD
# Numbers stand for hits; - = inactive; . = no result shown. A selection: hits, their analogues and other compounds. The true share with any hit is near 5.2%.
SMILES,core dimer inh,PfM18AAP inh,EBNA-1 inh,ZTA DNA inh,NS3 helicase inh,ALR inh
Cc1ncsc1CCOC(=O)C1C2CC3CC(C2)CC1C3 (stereo not drawn),-,-,-,-,-,-
O=C1OC(c2ccccc2)=N/C1=C\C=C\c1ccco1,-,-,-,-,-,.
CCOC(=O)Cc1csc(SC(C)C(=O)NC2CCCCC2C)n1 (stereo not drawn),-,.,-,-,.,.
O=S(=O)(c1cccc(C(F)(F)F)c1)N1CCN(S(=O)(=O)c2ccc3c(c2)OCCO3)CC1,.,.,.,.,.,-
O=C(CSC1=NS(=O)(=O)c2cc(Cl)ccc2N1)Nc1cccc(F)c1,-,.,-,-,.,98.1
O=C(Nc1ccc(Cl)cc1)Nc1ccccn1,-,-,-,-,-,-
CN(CC(=O)Nc1cccc(F)c1)CC(=O)NC(c1ccccc1)c1ccccc1,.,.,.,-,.,.
O=C(O)c1[nH]c2ccccc2c1-c1ccccc1,-,-,-,-,-,98.0
O=C(CCNC(=O)c1ccco1)Nc1ccc(Cl)cc1F,-,-,-,-,-,-
O=C(Nc1nnc(-c2cccnc2)o1)c1cccc([N+](=O)[O-])c1,-,-,-,-,-,90
CCCn1nc([N+](=O)[O-])c(C(C#N)c2nc3ccccc3s2)c(Cl)c1=O (stereo not drawn),-,-,-,-,-,97
COc1ccc(CCN(C)CC(=O)Nc2cc(C)nc3ccccc23)cc1OC,-,-,-,-,-,-
CCCN1CCCc2cc(CN(CCCN3CCOCC3)C(=O)Nc3ccc(OCC)cc3)ccc21,-,-,-,-,-,99
CCOC(=O)SC1=N/C(=C\c2ccc(N(C)C)cc2)C(=O)S1,-,-,-,-,-,84
CC1=Nc2ccccc2/C1=C/c1c(N)n2c(S(=O)(=O)C(C)C)nsc2nc1=O,-,-,-,-,-,97
COCCNC(=O)CSc1c2c(nc3ccc(Cl)cc13)CCCC2,-,-,-,-,-,98
CCCCOc1ccc(N=Cc2cccs2)cc1,-,-,-,-,-,.
Cc1nc(C)n(C(C)CNS(=O)(=O)c2ccc(Cl)cc2)n1 (stereo not drawn),-,-,-,-,-,-
Cc1nc2ccccc2c(=O)n1NC(=O)/C=C/c1ccccc1,-,-,-,-,-,-
COc1ccc(/C=N/NC(=O)c2cccc(OC(F)(F)C(F)F)c2)cc1O,-,-,-,-,-,96
Cn1c(SCC(=O)c2ccccc2)ncc(C(=O)Nc2ccccc2)c1=O,-,.,-,-,.,98
O=C(Nc1ccccc1N1CCCC1)C1CCN(C(=O)c2ccc(Cl)cc2)CC1,-,.,-,-,.,-
CCc1ccccc1N(CC(=O)N1CCN(c2ccccc2)CC1)S(C)(=O)=O,-,-,-,-,-,98
CCCCOc1ccc(C(=O)CCN2CCCCC2)cc1,-,-,-,-,-,98
O=S1(=O)CC(NCc2ccccc2)C(Nc2ccccc2)C1 (stereo not drawn),-,-,-,-,-,-
SMILES,core dimer inh,PfM18AAP inh,EBNA-1 inh,ZTA DNA inh,NS3 helicase inh,ALR inh
C=CCN1C=CC=C/C1=C1\SC(=S)N(C)C1=O,-,-,-,-,-,99
Cc1oc(-c2ccc(Cl)cc2)nc1CS(=O)CC(=O)NC1CCCC1 (stereo not drawn),-,-,-,-,-,99
CCN1/C(=C/c2sc(-c3ccccc3C)c[n+]2C)Sc2ccccc21,.,-,.,.,-,.
O=C1C2Sc3[nH]c(=O)sc3C(c3ccccc3)C2C(=O)N1c1ccccc1 (stereo not drawn),-,29,-,-,-,-
Cc1cc(C)c(OCC(=O)OCC(=O)N2CCCc3ccccc32)c(C)c1,-,.,-,-,.,-
CCOc1ccc(-c2cc(C(=O)NN)[nH]n2)cc1,-,-,-,-,-,99
O=C(NCCc1ccc(Cl)cc1)c1cccc(NC2=NC3CS(=O)(=O)CC3S2)c1 (stereo not drawn),-,-,-,-,-,-
CC1(c2cnc(Nc3ccccc3)s2)CCC(=O)O1 (stereo not drawn),-,-,-,-,-,97
Cc1ccc(NC(=O)CSCC(=O)Nc2ccccc2C(=O)N2CCCCC2)cc1,-,.,-,-,.,.
CCCCC(=O)N1CCN(c2nc3ccc(Cl)cc3s2)CC1,-,-,-,-,-,-
CCN(CC(=O)Nc1c(F)cccc1F)C(=O)c1cc2ccccc2oc1=O,-,.,-,-,.,.
CSc1cccc(NC(=O)Nc2ccccc2)c1,-,-,-,-,-,-
O=c1c(-c2ccco2)[n+]([O-])c2ccccc2n1OCc1ccccc1F,-,-,-,-,-,97
CCN/C=C(\C#N)S(=O)(=O)c1ccc(Br)cc1,-,-,-,-,-,-
Cc1ccc2c(CC(=O)NNC(=O)c3ccccc3)coc2c1,-,-,-,-,-,-
CN(C)S(=O)(=O)c1ccc(Cl)c(NC(=O)CN2CCCC2)c1,-,-,-,-,-,-
Cc1c([C@H]2[C@@H](CC#N)C2(C)C)c2ccccc2n1C,-,-,-,-,-,97
O=C(CC1OC(=O)c2ccccc21)Nc1cc(Cl)ccc1N1CCCC1 (stereo not drawn),-,.,-,-,.,97
O=C(COC(=O)CCC1CCCC1)Nc1ccc(F)cc1Cl,.,.,.,-,.,.
CC(C)(C)n1nnnc1C(c1ccncc1)N1CCN(c2ccc(O)cc2)CC1 (stereo not drawn),-,30.2,-,-,-,98.5
Cn1c(-c2ccccc2)cnc1NCc1ccccc1,-,-,-,-,-,-
COC(=O)CSC1=C(C#N)C(c2ccc(C)cc2)C2=C(CCCC2=O)N1 (stereo not drawn),-,30,-,-,-,-
Cc1ccc2[nH]c(C(=O)O)c(-c3ccccc3)c2c1,-,-,-,-,-,98.3
COc1ccc(-c2nc(CS(=O)CC(=O)NCc3ccco3)c(C)o2)cc1OC (stereo not drawn),-,-,-,-,-,98
CC(Oc1ccc2c3c(c(=O)oc2c1)CCC3)C(=O)NCCCn1ccnc1 (stereo not drawn),-,-,-,-,-,-
